This is a sample that favours compounds with a hit; in the whole collection about 1.6% have one here.
Neddylation inh – inhibitors of cullin neddylation, primary screen, biochemical, TR-FRET, uHTS, NAE and Ubc12; NEDD8-conjugating enzyme Ubc12 (Homo sapiens) + NEDD8-activating enzyme E1 regulatory …; calls only at 25 µM; actives 0.58% (n = 360,000); AID 651699, 2012; in the data active = inhibition above about 36%
procasp7 counter – procaspase-7 activators, primary screen, counter-screen for procaspase-3 activator project, biochemical, absorbance, HTS, human | AID 463210, 2010 | Caspase-7 (Homo sapiens), P55210 | activation, % at 8.5 µM | actives 0.093% (n = 330,000) | recombinant procaspase-7, Ac-DEVD-pNA absorbance 405 nm; D23A/D198A/D206A triple mutant, cannot self-cleave; scale: DMSO 0, 5 µM enzyme 100;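 active = percent activation above the screen-wide mean plus 3 SD, cut at about 25% in these data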
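System: Uncleavable procaspase-7 mutant enzyme; Amount: 2 µM procaspase-7 mutant as dispensed; Schedule: 1 h compound preincubation, 2 h substrate cleavage, 25 °C; Measured by: 405 nm absorbance of p-nitroaniline; Evaluation: percent activation from buffer-corrected 0–120 min absorbance change; Control set: low DMSO alone, high DMSO plus 5 µM PC-7.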
proKLK7 act – proKLK7 zymogen activators, primary screen, biochemical, fluorescence intensity | Kallikrein-7 (Homo sapiens), P49862 | purified proKLK7, EDANS-DABCYL substrate fluorescence; 100% is mature enzyme control, 0% vehicle | activation, % at 7 µM | actives 0.9% (n = 370,000);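 active = activation above the mean of all tested compounds plus 3 SD, computed per campaign excluding outliers beyond control limits, cut at about 13% in these data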
Target sequence (P49862 whole entry, looked up): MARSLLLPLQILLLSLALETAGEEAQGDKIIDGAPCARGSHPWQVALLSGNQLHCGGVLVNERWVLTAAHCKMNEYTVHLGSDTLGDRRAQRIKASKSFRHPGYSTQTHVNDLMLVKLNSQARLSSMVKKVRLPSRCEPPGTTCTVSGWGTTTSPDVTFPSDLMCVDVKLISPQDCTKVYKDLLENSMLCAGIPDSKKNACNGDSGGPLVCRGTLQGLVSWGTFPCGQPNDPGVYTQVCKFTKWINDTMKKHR
proCasp3 act – activators of human procaspase-3 D3A mutant, primary screen, biochemical, absorbance, PC-3 D3A mutant, single concentration | Caspase-3 (Homo sapiens), P42574 | recombinant procaspase-3 D3A, Ac-DEVD-pNA absorbance 405 nm | activation, % at 8.5 µM | actives 0.11% (n = 330,000) | AID 463141, 2010;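 active = activation above the mean of all tested compounds plus 3 SD, cut at about 21% in these data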;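 note: 0% = DMSO alone and 100% = DMSO wells spiked with extra 5 µM PC-3 D3A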
Target sequence (P42574 whole entry D9A/D28A/D175A): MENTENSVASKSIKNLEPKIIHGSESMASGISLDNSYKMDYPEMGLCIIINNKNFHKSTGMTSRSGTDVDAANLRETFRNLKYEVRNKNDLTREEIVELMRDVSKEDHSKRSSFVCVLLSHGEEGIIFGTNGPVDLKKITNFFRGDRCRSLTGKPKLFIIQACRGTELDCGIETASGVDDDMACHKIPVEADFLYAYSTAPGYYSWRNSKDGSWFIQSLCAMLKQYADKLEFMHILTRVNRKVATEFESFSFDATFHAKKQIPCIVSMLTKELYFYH
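System: Procaspase-3 D3A mutant. Medium: Zinc-free 300 mM NaCl, 50 mM HEPES, 0.01% Triton X-100. Schedule: 1 h preincubation plus 2 h reaction at 25 °C. Measured by: 405 nm absorbance of p-nitroaniline, reads at 0 and 120 min. Read-out: percent activation relative to control range.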
KLK7 act conf – proKLK7 zymogen activators, confirmation, biochemical, fluorescence intensity, triplicate; shares compounds with proKLK7 act; purified proKLK7, EDANS-DABCYL substrate fluorescence; scaled: vehicle 0, mature enzyme 100; activation, % at 7 µM; actives 68% (n = 3,200);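 active = activation, as change over the incubation, above the mean of all tested compounds plus 3 SD, cut at about 13% in these data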
EDANS interfere – EDANS-DABCYL substrate optical interference, artefact control for kallikrein-7 zymogen activator project, biochemical, fluorescence intensity, high throughput. shares compounds with proKLK7 act. no enzyme, 4 h; solvent 0%, active enzyme control 100%. activation, % at 7 µM. actives 80% (n = 3,200). AID 686952, 2013;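 active = activation above the all-compound mean plus 3 SD, ignoring values outside control-based bounds, cut at about 4.8% in these data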;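 note: value is the 4 h activation minus the activation read at time zero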
EDANS interf – EDANS fluorescence interference in dose response, no enzyme. EC50, µM. shares compounds with proKLK7 act. EDANS-DABCYL peptide fluorescence interference. AID 720493. actives 20% (n = 250);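 active = compounds that raise the fluorescence signal in this interference counterscreen, with EC50 at or below 10 µM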;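 note: intact quenched peptide substrate alone read at 355 nm excitation and 520 nm emission; signal is fluorescence gain from T0 to T4 after four hours at room temperature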
Numbers without * were called inactive; i = inactive; · = not tested or not shown.

SMILES | Neddylation inh | procasp7 counter | proKLK7 act | proCasp3 act | KLK7 act conf | EDANS interfere | others
CCCCn1c(SCC(=O)Nc2ccc(OC)cc2)nc2ccc(N3CCOCC3)cc2c1=O | · | 0 | 17* | -2 | -5 | -4
CC(C)=NOCC(=O)Nn1c(COc2c(C)cccc2C)nc2ccccc2c1=O | i | 5 | 1 | 7 | · | ·
C[C@H](O)[C@@H]1C(=O)N2CCc3c([nH]c4ccccc34)[C@@H]2C[C@@H]1N(C)S(=O)(=O)c1ccccc1 | · | · | 59* | · | 43* | 37* | EDANS interf=7.5*
COC[C@@H](OC(C)=O)[C@H]1OCc2ccccc2[C@@H]1/C=C/c1ccccc1 | · | · | 0 | · | · | ·
O=C(c1cccc(F)c1F)N1CCCC(c2nc(-c3cccs3)no2)C1 (stereo not given) | · | · | -1 | · | · | ·
Cc1ccc2nc(-c3ccc(NC(=O)Cc4cccs4)cc3)[nH]c2c1 | i | 8 | 52* | -3 | 8 | 3
Cc1cccn2c(=O)c3cc(C(=O)NCCN4CCOCC4)c(=N)n(CCc4ccccc4)c3nc12 | · | -11 | 35* | -13 | -7 | -6
COc1ccc(C(=O)Oc2ccc3ccc(=O)oc3c2)cc1 | · | 9 | 19* | -5 | 122* | 128*
Cc1c[nH]c2cccc(-c3cc4ccccc4o3)c12 | · | · | -12 | · | · | ·
COc1ccc(/C=N/NC(=O)c2nnn(-c3nonc3N)c2-c2cccs2)cc1OC | · | 10 | 32* | -235 | 217* | 353*
CCOC(=O)c1cc2c(=O)n3ccccc3nc2n(CC(C)C)c1=NC(=O)c1ccco1 | · | -24 | 30* | -19 | 24* | 26*
N=c1c(S(=O)(=O)c2ccc(Br)cc2)cc2c(=O)n3ccccc3nc2n1Cc1ccccc1 | i | -6 | 0 | 3 | · | ·
COc1ccc2ccccc2c1C=NNC(=O)c1cc(-c2ccc(C)c(C)c2)n[nH]1 | · | · | 49* | · | 22* | 15* | EDANS interf=>69
NNC(=O)CCc1ccc(S(=O)(=O)N2CCOCC2)cc1 | i | 5 | · | 1 | · | ·
O=C(Cc1ccc(Cl)cc1)Nc1ccc(S(=O)(=O)Nc2cnc3ccccc3n2)cc1 | i | 0 | 1 | 5 | · | ·
Cc1cccn2c(=O)c(C=O)c(Cl)nc12 | i | 4 | 92* | 2 | 16* | 19*
Cc1ccc(-c2cc(C(=O)NN=Cc3cccc4ccccc34)[nH]n2)cc1C | · | · | -11 | · | · | ·
COc1ccc(-c2[nH]nc3oc(=O)cc(C)c23)cc1 | · | 6 | 13* | -4 | 15* | 21*
CCCCN(C)C(=O)CCC(=O)Nc1ccc2nc(N3CCOCC3)cc(C)c2c1 | · | 13 | 6 | 1 | · | ·
CCn1c2ccccc2c2cc(NC(=O)COC(=O)c3cc(F)ccc3F)ccc21 | · | · | -1 | · | · | ·
O=C(/C=C/c1cccs1)Nc1nccs1 | i | 6 | 15* | -5 | 10 | 17*
CCSc1nc2c(c(=O)[nH]1)C(c1ccc(C)cc1)C1=C(CCCC1=O)N2 (stereo not given) | · | -8 | 17* | -3 | -7 | -7
COc1ccc(N2CCN(c3ccc(NC(=O)NN)cc3)CC2)cc1 | i | 6 | 0 | -13 | · | ·
Nc1ccc2cc3[nH]c4cc(N)ccc4c3nc2c1 | i | · | 86* | · | 75* | 75*
CCC(NC(=O)OCc1ccccc1)C(=O)Oc1ccc2ccc(=O)oc2c1 (stereo not given) | i | 13 | 75* | 4 | 434* | 455*
SMILES | Neddylation inh | procasp7 counter | proKLK7 act | proCasp3 act | KLK7 act conf | EDANS interfere | others
CCN(CC)C(=O)CC[C@H]1CC[C@]2(CCCN(Cc3ccc(OC)cc3)C2)O1 | · | · | -1 | · | · | ·
COc1ccc(CCn2c(=N)c(C(=O)NCCN3CCOCC3)cc3c(=O)n4ccccc4nc32)cc1OC | i | 3 | -1 | 1 | · | ·
Cc1ccc(-c2cc(N)n3nc(-c4ccc(C)cc4)cc3n2)cc1 | · | 10 | -21 | 1 | · | ·
c1cnc2nc(CSc3ncn[nH]3)cn2c1 | · | 0 | 48* | 6 | 8 | 11*
CC(C)C[C@@H]1COc2cc(Br)ccc2S(=O)(=O)N1Cc1cn(CCC2OCCCO2)nn1 | · | · | 0 | · | · | ·
COc1ccc(OC)c(/C=N/NC(=O)CC(=O)NC2CCCCC2)c1 | · | 1 | 29* | 2 | 4 | 23*
C/C(=N/NC(N)=S)c1cc2ccc(O)cc2oc1=O | · | -26 | 7 | -15 | · | ·
N/N=C(/Cc1nc2ccccc2[nH]1)c1ccc([N+](=O)[O-])cc1 | i | -5 | -1 | -4 | · | ·
CC1(C)CC(=O)C(CSC(=O)c2ccccc2)C(=O)C1 | i | · | 0 | · | · | ·
Nc1ccccc1C(=O)Nc1nccs1 | · | -2 | 50* | 0 | 14* | 16*
Nc1nc2cc3c(cc2cc1C(=O)NCc1cccnc1)OCO3 | · | · | 18* | · | 30* | 36*
O=C(Oc1ccc2ccc(=O)oc2c1)c1ccccc1 | · | 0 | 242* | -10 | 589* | 593*
C=CCCC1CN(Cc2ccc(OC)cc2)S(=O)(=O)c2c(cccc2N2CCCCC2)O1 (stereo not given) | · | · | 0 | · | · | ·
CCOc1ccc(/C=C(\C)C(=O)c2c(C)cc(C)[nH]c2=O)cc1 | i | 1 | 28* | -7 | 0 | 0
CC(Oc1cc(Cl)ccc1Cl)C(=O)N/N=C\c1ccnn1C (stereo not given) | i | -4 | 0 | 8 | · | ·
COCC(=O)N[C@H]1C[C@@H]2O[C@H](CO)CC[C@@H]2O[C@@H]1CCc1ccc(-c2ccccc2)cc1 | · | · | 0 | · | · | ·
CNc1ccc(/C=C\CCCO)cn1 | · | · | 16* | · | 15* | 18*
O=C(N=C1N(CC2CC2)CC2(C=C3CCCCC3n3c(=O)n(-c4ccccc4)c(=O)n32)N1C(=O)OCc1ccccc1)c1ccccc1 (stereo not given) | · | · | 0 | · | · | ·
N#Cc1ccc(NC(=O)OC2CCC23CCC(c2ccccc2)CC3)cc1 (stereo not given) | · | · | -1 | · | · | ·
N=c1c(C(=O)NC2CCCC2)cc2c(=O)n3ccccc3nc2n1CCCN1CCOCC1 | · | -8 | 26* | -13 | -24 | -17
